# Measured values from different studies.
# Target: Rhodopsin kinase GRK1 (GRK1, Homo sapiens, UniProt Q15835)
# Residues used in one study (Q15835 1-563): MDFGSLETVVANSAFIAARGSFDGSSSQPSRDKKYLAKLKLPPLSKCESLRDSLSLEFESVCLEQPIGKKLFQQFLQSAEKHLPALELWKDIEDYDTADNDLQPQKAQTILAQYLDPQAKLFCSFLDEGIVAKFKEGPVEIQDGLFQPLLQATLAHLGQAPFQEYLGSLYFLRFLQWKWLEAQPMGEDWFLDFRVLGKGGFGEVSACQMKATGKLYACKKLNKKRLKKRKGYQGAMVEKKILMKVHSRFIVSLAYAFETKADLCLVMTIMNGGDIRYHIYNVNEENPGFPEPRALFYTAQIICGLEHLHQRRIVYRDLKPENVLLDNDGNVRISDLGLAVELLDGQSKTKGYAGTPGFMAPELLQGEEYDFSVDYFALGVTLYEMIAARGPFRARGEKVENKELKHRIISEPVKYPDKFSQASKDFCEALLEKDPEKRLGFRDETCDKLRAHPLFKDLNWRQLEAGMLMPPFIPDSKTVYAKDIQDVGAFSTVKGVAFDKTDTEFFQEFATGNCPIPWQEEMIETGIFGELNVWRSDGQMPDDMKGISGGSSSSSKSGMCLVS
SMILES,observed,mode,method,concentration,measurement,result
Cc1ccc(C(=O)NCc2ccsc2)cc1C#Cc1cn(C(C)C)c2ncnc(N)c12,enzyme activity,inhibitor,,1 µM,activity vs control,106%
CCN1CCC2(CC1)NC(=O)c1c(c3ccc(Cl)c(Cl)c3n1C)C2C#N (racemic),thermal stability,,DSF,10 µM,ΔTm,1.2 °C
NS(=O)(=O)c1cc(NC(=O)Cc2ccccc2)ccc1Oc1cccc(Cl)c1,cell-free assay,,competition with immobilised ligand,1 µM,remaining binding,83%
O=C(Nc1cnn(-c2csc(C(=O)NC3COC3)c2)c1)Nc1c(F)cccc1Cl,enzyme activity,inhibitor,,5 µM,remaining activity,92.9%
CC(C)(O)[C@H]1CC[C@H](Nc2ccc3ncc(-c4cccc(C(F)(F)F)c4)n3n2)CC1,enzyme activity,inhibitor,,1 µM,remaining activity,89.2%
Cn1c2c(Cl)c(Cl)ccc2c2cc(N)[nH]c(=O)c21,thermal stability,,DSF,10 µM,ΔTm,0.5 °C
Cc1cc(NC(=O)c2cccc(S(F)(F)(F)(F)F)c2)cc(-n2ccn3nc(-c4cccnc4)cc23)c1,cell-free assay,,competition with immobilised ligand,1 µM,remaining binding,50.4%
Cc1cc(NC(=O)c2cccc3cc(-c4cccc5[nH]nc(N)c45)ccc23)ccc1F,enzyme activity,inhibitor,,0.1 µM,activity vs control,85%
Cn1c2c(Cl)c(Cl)ccc2c2cn[nH]c(=O)c21,thermal stability,,DSF,10 µM,ΔTm,1.3 °C
CN1CC(Oc2cnc(C#N)cc2-c2ccn3nc(NC(=O)C4CC4)cc3c2)C1,enzyme activity,inhibitor,,1 µM,inhibition,1%
Cc1ccc(NC(=O)c2ccc(C)c(C(F)(F)F)c2)cc1C#Cc1nn(C2CCC(O)CC2)c2ncnc(N)c12 (stereo not drawn),cell-free assay,,,10 µM,remaining signal,94%
O=C(NS(=O)(=O)c1ccc(NCC2CCOCC2)c([N+](=O)[O-])c1)c1ccc(N2CCN(Cc3ccc(C(F)(F)F)cc3-c3ccc(Cl)cc3)CC2)cc1Oc1cnc2[nH]ccc2c1,cell-free assay,,competition with immobilised ligand,1 µM,remaining binding,100%
Cn1c2c(c3ccc(Cl)c(Cl)c31)C(C#N)C1(CCNCC1)NC2=O (racemic),thermal stability,,DSF,10 µM,ΔTm,2.4 °C
COc1ccc2cc(OCC3(C(=O)O)CN(C(=O)c4ccc(F)cc4)C3)ccc2c1,cell-free assay,,competition with immobilised ligand,1 µM,remaining binding,100%
Cc1sc(C(=O)NC2COC2)cc1-n1cc(NC(=O)Nc2c(F)cccc2Cl)cn1,enzyme activity,inhibitor,,10 µM,remaining activity,113%
